Reference: ChEMBL document CHEMBL1821701, “Stereochemical analysis of leubethanol, an anti-TB-active serrulatane, from Leucophyllum frutescens” (2011)
Values after ≈ are worked out from the molar mass of the structure shown.

How the values were obtained:
Format in all cases: functional
[1] = tested on: Mycobacterium tuberculosis; experiment: Antitubercular activity against multidrug-resistant Mycobacterium tuberculosis CIBIN/UMF15:99 isolate by microplate Alamar blue assay
Method in brief: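 Modified microplate Alamar Blue assay. H37Rv ATCC 27294 is susceptible to streptomycin, isoniazid, rifampin, ethambutol and pyrazinamide. Clinical isolate CIBIN/UMF15:99 is resistant to the same five drugs. Test stocks were 2 mg/mL in 20% DMSO in Middlebrook 7H9 broth, filter-sterilized. Final concentrations ran from 100 to 0.78 µg/mL. Read-out was MIC, at least in triplicate.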

[2] = tested on: Mycobacterium tuberculosis; experiment: Antitubercular activity against multidrug-resistant Mycobacterium tuberculosis CIBIN/UMF15:99 isolate by microplate Alamar blue assay relative to streptomycin
[3] = tested on: Mycobacterium tuberculosis; experiment: Antitubercular activity against multidrug-resistant Mycobacterium tuberculosis CIBIN/UMF15:99 isolate by microplate Alamar blue assay relative to rifampin

Question: How did the MIC [1] turn out when `CC[C@@H](CO)NCCN[C@@H](CC)CO` [ETHAMBUTOL] was run?
Answer: 8 µg/mL (≈ 39.2 µM)

Question: With `NNC(=O)c1ccncc1` [ISONIAZID] as the compound, how does the MIC [1] read?
Answer: 3.1 µg/mL (≈ 22.6 µM)

Question: With `CC(C)=CCC[C@H](C)[C@@H]1CC[C@@H](C)c2c(O)cc(C)cc21` [LEUBETHANOL] as the compound, how does the Ratio [2] read?
Answer: 16

Question: And the MIC [1]?
Answer: 6.3 µg/mL (≈ 22 µM)

Question: What about the Ratio [3] of the same compound?
Answer: 16

Question: How did the MIC [1] turn out when `CO[C@H]1/C=C/O[C@@]2(C)Oc3c(C)c(O)c4c(O)c(c(/C=N/N5CCN(C)CC5)c(O)c4c3C2=O)NC(=O)/C(C)=C\C=C\[C@H](C)[C@H](O)[C@@H](C)[C@@H](O)[C@@H](C)[C@H](OC(C)=O)[C@@H]1C` [RIFAMPIN] was run?
Answer: > 100 µg/mL

Question: How did the MIC [1] turn out when `CN[C@@H]1[C@H](O[C@H]2[C@H](O[C@H]3[C@H](O)[C@@H](O)[C@H](N=C(N)N)[C@@H](O)[C@@H]3N=C(N)N)O[C@@H](C)[C@]2(O)C=O)O[C@@H](CO)[C@H](O)[C@H]1O` [STREPTOMYCIN] was run?
Answer: > 100 µg/mL
